In ChEMBL document CHEMBL4265978, “In search of constrained FTY720 and phytosphingosine analogs as dual acting anticancer agents targeting metabolic and epigenetic pathways” (Eur J Med Chem, 2018):
Calls of active or inactive are those of the source. No cut-off for these calls is given here.

Assays:
[1] = biological target: T1, Histone deacetylase (Mus musculus) (UniProt Q8VH37+Q9Z2V6+Q9Z2V5+O09106+Q8C2B3+P70288+O88895+Q91WA3+Q99N13+Q6NZM9+Q6P3E7); test: Inhibition of HDAC in MEF assessed as increase in histone H4K5 acetylation at 5 uM after 6 hrs by Western blot analysis; assay type: cell-based
Summary of the method: (§1)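 Histones acid-extracted in 0.2 N HCl overnight at 4°C; protein measured by BCA. Samples run on 4-12% gels and transferred to nitrocellulose, blocked in 5% BSA. Probed overnight at 4°C for acetyl-H3K9, H3K18, H4K5, H4K8 and total H3/H4, then with IRDye secondaries; infrared imaging.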

[2] = biological target: T1, Histone deacetylase (Mus musculus); test: Inhibition of HDAC in MEF assessed as increase in histone H3K9 acetylation at 5 uM after 6 hrs by Western blot analysis; assay type: cell-based; summary of the method: as §1
[3] = biological target: Histone deacetylase (Homo sapiens) (UniProt Q13547+O15379+Q9UBN7+Q92769+Q9UQL6+Q8WUI4+Q9BY41+Q96DB2+P56524+Q9UKV0+Q969S8); test: Inhibition of HDAC (unknown origin) at 5 uM; assay type: protein assay
[4] = biological target: T1, Histone deacetylase (Mus musculus); test: Inhibition of HDAC in mouse FL5.12 cells assessed as increase in histone H3 acetylation at 10 uM after 6 hrs by Western blot analysis; assay type: cell-based; summary of the method: as §1
[5] = biological target: T1, Histone deacetylase (Mus musculus); test: Inhibition of HDAC in MEF assessed as increase in histone H3K18 acetylation at 6.1 uM after 24 hrs by Western blot analysis; assay type: cell-based; summary of the method: as §1
[6] = biological target: T1, Histone deacetylase (Mus musculus); test: Inhibition of HDAC in MEF assessed as increase in histone H3 acetylation at 10 to 20 uM after 6 hrs by Western blot analysis; assay type: cell-based; summary of the method: as §1
[7] = biological target: T1, Histone deacetylase (Mus musculus); test: Inhibition of HDAC in MEF assessed as increase in histone H4K5 acetylation at 10 uM after 6 hrs by Western blot analysis; assay type: cell-based; summary of the method: as §1
[8] = biological target: T1, Histone deacetylase (Mus musculus); test: Inhibition of HDAC in MEF assessed as increase in histone H4K8 acetylation at 5 uM after 6 hrs by Western blot analysis; assay type: cell-based; summary of the method: as §1
[9] = biological target: T1, Histone deacetylase (Mus musculus); test: Inhibition of HDAC in MEF assessed as increase in histone H3 acetylation at 5 uM after 6 hrs by Western blot analysis; assay type: cell-based; summary of the method: as §1
[10] = biological target: T1, Histone deacetylase (Mus musculus); test: Inhibition of HDAC in MEF assessed as increase in histone H3K18 acetylation at 5 uM after 6 hrs by Western blot analysis; assay type: cell-based; summary of the method: as §1
[11] = biological target: T1, Histone deacetylase (Mus musculus); test: Inhibition of HDAC in MEF assessed as increase in histone H3K9 acetylation at 6.1 uM after 24 hrs by Western blot analysis; assay type: cell-based; summary of the method: as §1
[12] = biological target: T1, Histone deacetylase (Mus musculus); test: Inhibition of HDAC in MEF assessed as increase in histone H3 acetylation at 6.1 uM after 24 hrs by Western blot analysis; assay type: cell-based; summary of the method: as §1
[13] = biological target: T1, Histone deacetylase (Mus musculus); test: Inhibition of HDAC in MEF assessed as increase in histone H4 acetylation at 5 uM after 6 hrs by Western blot analysis; assay type: cell-based; summary of the method: as §1
[14] = biological target: T1, Histone deacetylase (Mus musculus); test: Inhibition of HDAC in MEF assessed as increase in histone H4 acetylation at 10 uM after 6 hrs by Western blot analysis; assay type: cell-based; summary of the method: as §1

- inhibition [1]: inactive
- inhibition [2]: inactive
- inhibition [3]: 60 to 75%
- inhibition [4]: inactive
- inhibition [5]: inactive
- inhibition [6]: inactive
- inhibition [7]: inactive
- inhibition [8]: inactive
- inhibition [9]: inactive
- inhibition [10]: inactive
- inhibition [11]: inactive
- inhibition [12]: inactive
- inhibition [13]: inactive
- inhibition [14]: inactive
Compound: CCCCCCCCc1ccc(CCC(N)(CO)COP(=O)(O)O)cc1 (centres undefined)
